Laboratory results from publication PMC4238785 (British Journal of Clinical Pharmacology, 2014).
Like-named read-outs stand apart in the source and are kept apart here.

Key:
[1] = assay type: in vivo, human; conditions: for Tmax / Vd/F: male, human, plasma, po
In short: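 Healthy subjects received a single oral 20 mg test-compound dose with 240 ml water after an overnight fast, continued to 4 h. Period 2, after a 5−7 day washout: CYP3A4 inhibitor 400 mg orally once daily for 7 days, co-dosed on day 5. Plasma was sampled predose–72 h, acidified (citrate, pH 1.5) and run by chiral LC-MS. Ratios: ANOVA (log values, period and subject effects), least-square geometric means, 90% CI.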

CYP2A6 = conditions: [14C]-apremilast, in vitro; cited from earlier work
[2] = acidic conditions; no reference given; cited from earlier work
MDR1 = conditions: in vitro studies, no reference given; cited from earlier work
OATP1B3 = conditions: in vitro studies, no reference given; cited from earlier work
CYP1A2 = conditions: [14C]-apremilast, in vitro; cited from earlier work
OATP1B1 = conditions: in vitro studies, no reference given; cited from earlier work
[3] = assay type: in vivo, human
In short: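 Healthy subjects fasted overnight and received a single oral 30 mg test-compound dose in each of three periods. After a 4-day washout, it was followed 5 min later by 600 mg i.v. inducer over 30 min. Then 600 mg oral inducer daily on days 7–21, co-dosed on day 20. Plasma (predose–48 h) was citric-acid stabilised, extracted with MTBE and run by achiral LC-MS. Ratios: ANOVA of log values, geometric-mean 90% CI.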

[4] = cited from earlier work
CYP3A4 = conditions: [14C]-apremilast, in vitro; cited from earlier work
[5] = midazolam with rifampicin; cited from earlier work
[6] = apremilast 20 mg with ketoconazole 400 mg once daily vs alone
[7] = apremilast given with ketoconazole vs alone
[8] = with ketoconazole vs apremilast 20 mg alone, least-square geometric means
[9] = multiple oral doses of rifampicin vs apremilast alone
[10] = with i.v. rifampicin vs apremilast 30 mg alone, least-square geometric means

With `CCOc1cc(C(CS(C)(=O)=O)N2C(=O)c3cccc(N)c3C2=O)ccc1OC` (stereo not drawn) [CC-10055] the concentrations in urine ([1]; KETO study) was “no detectable concentrations” and the “overall metabolite to parent ratios in plasma” value ([1]; KETO study) was no more than 5%.
For `CCOc1cc([C@@H](CS(C)(=O)=O)N2C(=O)c3cccc(NC(C)=O)c3C2=O)ccc1OC` [apremilast], the “rate of metabolism by CYP isoform” value (CYP2A6) is listed as “lower rates of metabolism”, the stability [2] is listed as “stable” and the transporter substrate (MDR1) is listed as “is a MDR1 substrate”. For the same compound, the transporter substrate (OATP1B3) was “not a substrate”, the “rate of metabolism by CYP isoform” value (CYP1A2) was “lower rates of metabolism” and the transporter substrate (OATP1B1) was “not a substrate”. For the same compound, the “fraction of apremilast excreted unchanged in the urine” value ([1]; KETO study, overall) was less than 5%, the CL/F ([1]; apremilast 20 mg single oral dose alone, n = 18, arithmetic mean (SD)) was 10.2 (3.5) l h^−1 and the “increase of AUC(0,∞) by ketoconazole” value [1, 6] was “≈ 36%”. The “increase of Cmax by ketoconazole” value [1, 6] was 5%, the “change in renal clearance” value [1, 7] was “no meaningful change” and the “increase in the percentage of urinary excretion” value [1, 7] was “approximately 36%”. It also gave a Tmax [1] of 4 h, a Vd/F [1] of 84 L and a Tmax ([1]; 20 mg) of 2.5 h. The Vd/F ([1]; 20 mg) was 111 L, the “AUC(0,∞) Ratio (90% CI)” value [1, 8] was 136.4 (126.2, 147.5) % and the “CL/F Ratio (90% CI)” value [1, 8] was 73.3 (67.8, 79.2) %. The “Cmax Ratio (90% CI)” value [1, 8] was 104.9 (92.2, 119.3) %, the “Vz/F Ratio (90% CI)” value [1, 8] was 77.5 (69.8, 86.1) % and the “t1/2 Ratio (90% CI)” value [1, 8] was 106.5 (100.3, 112.7) %. For the same compound, the “increase in Cmax” value ([3]; after i.v. rifampicin vs apremilast alone) was 13%, the CL/F ([3]; apremilast 30 mg single oral dose alone, n = 21, arithmetic mean (SD)) was 10.0 (3.02) l h^−1 and the Tmax ([3]; apremilast 30 mg single oral dose alone, n = 21, median (range)) was 2.0 (0.5–5.0) h. The Tmax ([3]; both, human, plasma, oral) was 1.25 h, the Vd/F ([3]; both, human, plasma, oral) was 115 L and the Tmax ([3]; both, human, plasma, po) was 1 h. The Vd/F ([3]; both, human, plasma, po) was 342 L, the half-life ([3]; both, human, plasma, po) was 6.31 h and the Tmax ([3]; both, human, plasma, po, 30 mg) was 2 h. For the same compound, the Vd/F ([3]; both, human, plasma, po, 30 mg) was 119 L, the half-life ([3]; both, human, plasma, po, 30 mg) was 8.2 h and the “decrease of Cmax” value [3, 9] was “approximately 43%”. For the same compound, the “decrease of mean AUC(0,∞)” value [3, 9] was “≈ 72%”, the “increase of apremilast clearance” value [3, 9] was “≈ 3.6 fold” and the “AUC(0,∞) Ratio (90% CI)” value [3, 10] was 95.71 (88.0, 104.1) %. For the same compound, the “Cmax Ratio (90% CI)” value [3, 10] was 113.1 (103.2, 123.9) %, the “dose excreted unchanged in urine” value [4] was 3% and the “rate of metabolism by CYP isoform” value (CYP3A4) was “high rate”.
For `Cc1ncc2n1-c1ccc(Cl)cc1C(c1ccccc1F)=NC2` [midazolam], the “exposure relative to administration alone” value [5] is given as 4%.
